Tests used:
[1] = molecular target: T1, Alpha-1A adrenergic receptor (Homo sapiens) (UniProt P35348); assay: The binding affinity was evaluated on cloned human Alpha-1A adrenergic receptor expressed in chinese hamster ovary(CHO) cells by using [3H]prazosin as radioligand.; format: cell-based
T1 sequence (whole entry): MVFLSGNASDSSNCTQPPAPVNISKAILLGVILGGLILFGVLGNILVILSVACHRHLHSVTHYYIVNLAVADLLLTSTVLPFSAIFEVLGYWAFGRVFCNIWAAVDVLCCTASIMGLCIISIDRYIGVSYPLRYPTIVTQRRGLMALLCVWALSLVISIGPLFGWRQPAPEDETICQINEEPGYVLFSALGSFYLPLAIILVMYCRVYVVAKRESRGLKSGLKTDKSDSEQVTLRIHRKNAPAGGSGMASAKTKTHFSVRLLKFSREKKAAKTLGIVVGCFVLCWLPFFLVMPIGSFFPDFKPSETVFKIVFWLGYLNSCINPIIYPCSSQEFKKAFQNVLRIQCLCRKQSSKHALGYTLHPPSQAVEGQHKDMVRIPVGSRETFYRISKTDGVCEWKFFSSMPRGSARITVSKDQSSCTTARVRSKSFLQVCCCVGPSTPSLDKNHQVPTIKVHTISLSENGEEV
Summary of the method: (§1)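 Membranes (30 μg protein) from CHO cells stably expressing each human α1 subtype, in 50 mM Tris-HCl pH 7.4. Incubated with 0.1–0.4 nM [3H]prazosin for 30 min at 25 °C, competitor 1 pM–10 μM. Nonspecific binding with 10 μM phentolamine. Ki by Cheng-Prusoff. 2–3 experiments in triplicate.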

[2] = molecular target: T2, 5-hydroxytryptamine receptor 1A (Homo sapiens) (UniProt P08908); assay: Maximum […] was evaluated as ([35S]GTP binding on cloned human 5-hydroxytryptamine 1A receptor; format: functional
T2 sequence (whole entry): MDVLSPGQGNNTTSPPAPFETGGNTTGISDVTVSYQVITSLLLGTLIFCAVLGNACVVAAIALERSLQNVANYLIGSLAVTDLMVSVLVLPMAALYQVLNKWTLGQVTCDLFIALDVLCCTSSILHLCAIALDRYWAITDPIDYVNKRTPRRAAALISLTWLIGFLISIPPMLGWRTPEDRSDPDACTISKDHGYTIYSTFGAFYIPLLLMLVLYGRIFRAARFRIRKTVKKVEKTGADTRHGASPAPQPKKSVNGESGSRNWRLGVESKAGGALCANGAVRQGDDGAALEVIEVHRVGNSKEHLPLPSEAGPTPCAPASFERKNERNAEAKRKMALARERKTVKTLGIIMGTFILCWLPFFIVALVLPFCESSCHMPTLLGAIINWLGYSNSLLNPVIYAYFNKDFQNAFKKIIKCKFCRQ
Summary of the method: (§2)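 HeLa membranes stably expressing human 5-HT1A, in 20 mM HEPES, 3 mM MgSO4, 120 mM NaCl (pH 7.4). Preincubated 20 min at 30 °C with 30 μM GDP and drug (100 μM–0.1 nM), then [35S]GTPγS (150–250 pM) added for a further 30 min at 30 °C. Nonspecific binding with 10 μM GTPγS. Filtration and scintillation counting. Stimulation is % above basal, with maximal 5-HT response = 100%. Emax and pD2 from curve fitting. Triplicate, 2–3 sessions.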

[3] = molecular target: T3, Alpha-1D adrenergic receptor (Homo sapiens) (UniProt P25100); assay: The binding affinity was evaluated on cloned human Alpha-1D adrenergic receptor expressed in chinese hamster ovary(CHO) cells by using [3H]-prazosin as radioligand.; format: cell-based; summary of the method: as §1
T3 sequence (whole entry): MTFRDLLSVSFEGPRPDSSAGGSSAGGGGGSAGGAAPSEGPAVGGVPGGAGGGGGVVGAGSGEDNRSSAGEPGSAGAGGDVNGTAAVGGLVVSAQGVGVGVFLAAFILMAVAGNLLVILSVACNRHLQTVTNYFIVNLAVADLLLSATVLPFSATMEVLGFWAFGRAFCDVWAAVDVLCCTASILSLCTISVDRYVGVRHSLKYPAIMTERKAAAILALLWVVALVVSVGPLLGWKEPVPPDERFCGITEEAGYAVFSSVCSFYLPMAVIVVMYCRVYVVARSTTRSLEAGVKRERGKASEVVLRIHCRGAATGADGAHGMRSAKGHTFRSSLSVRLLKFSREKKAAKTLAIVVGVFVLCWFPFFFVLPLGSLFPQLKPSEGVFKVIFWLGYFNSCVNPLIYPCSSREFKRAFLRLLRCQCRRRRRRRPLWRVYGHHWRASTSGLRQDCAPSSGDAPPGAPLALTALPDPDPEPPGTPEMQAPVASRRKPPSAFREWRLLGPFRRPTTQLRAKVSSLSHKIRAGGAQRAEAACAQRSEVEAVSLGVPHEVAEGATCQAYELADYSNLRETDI

[4] = molecular target: T2, 5-hydroxytryptamine receptor 1A (Homo sapiens); assay: Agonist efficacy was evaluated as [35S]GTP binding on cloned human 5-hydroxytryptamine 1A receptor; format: functional; summary of the method: as §2
[5] = molecular target: T4, Alpha-1B adrenergic receptor (Homo sapiens) (UniProt P35368); assay: The binding affinity was evaluated on cloned human Alpha-1B adrenergic receptor expressed in chinese hamster ovary(CHO) cells by using [3H]prazosin as radioligand.; format: cell-based; summary of the method: as §1
T4 sequence (whole entry): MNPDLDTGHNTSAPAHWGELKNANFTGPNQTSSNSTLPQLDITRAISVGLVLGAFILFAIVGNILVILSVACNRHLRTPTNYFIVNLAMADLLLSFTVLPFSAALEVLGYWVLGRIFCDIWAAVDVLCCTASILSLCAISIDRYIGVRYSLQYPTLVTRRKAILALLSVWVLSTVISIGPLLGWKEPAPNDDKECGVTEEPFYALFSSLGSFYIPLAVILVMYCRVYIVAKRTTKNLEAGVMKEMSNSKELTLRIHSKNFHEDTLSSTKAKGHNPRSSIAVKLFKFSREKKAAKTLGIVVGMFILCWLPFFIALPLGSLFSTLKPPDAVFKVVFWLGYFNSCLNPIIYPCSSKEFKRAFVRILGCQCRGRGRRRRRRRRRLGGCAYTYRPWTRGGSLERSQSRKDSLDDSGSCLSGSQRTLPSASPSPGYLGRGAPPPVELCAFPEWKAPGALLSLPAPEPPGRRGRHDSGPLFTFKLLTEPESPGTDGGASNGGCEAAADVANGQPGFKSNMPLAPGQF

[6] = molecular target: T2, 5-hydroxytryptamine receptor 1A (Homo sapiens); assay: The binding affinity was evaluated on cloned human 5-hydroxytryptamine 1A receptor expressed in HeLa cells by using DPAT as radioligand.; format: cell-based
Summary of the method: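 Membranes from HeLa cells stably expressing human 5-HT1A, in 50 mM Tris-HCl pH 7.4, 2.5 mM MgCl2, 10 μM pargyline. Nonspecific binding with 10 μM 5-HT. Filtration. Ki by Cheng-Prusoff. 2–3 experiments in triplicate.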

[7] = molecular target: T5, Alpha-1A adrenergic receptor (Rattus norvegicus) (UniProt P43140); assay: Antagonist affinity was expressed as apparent pKb at Alpha-1A adrenergic receptor on isolated rat prostatic vas deferens (alpha1A).; format: functional, tissue-based
T5 sequence (whole entry): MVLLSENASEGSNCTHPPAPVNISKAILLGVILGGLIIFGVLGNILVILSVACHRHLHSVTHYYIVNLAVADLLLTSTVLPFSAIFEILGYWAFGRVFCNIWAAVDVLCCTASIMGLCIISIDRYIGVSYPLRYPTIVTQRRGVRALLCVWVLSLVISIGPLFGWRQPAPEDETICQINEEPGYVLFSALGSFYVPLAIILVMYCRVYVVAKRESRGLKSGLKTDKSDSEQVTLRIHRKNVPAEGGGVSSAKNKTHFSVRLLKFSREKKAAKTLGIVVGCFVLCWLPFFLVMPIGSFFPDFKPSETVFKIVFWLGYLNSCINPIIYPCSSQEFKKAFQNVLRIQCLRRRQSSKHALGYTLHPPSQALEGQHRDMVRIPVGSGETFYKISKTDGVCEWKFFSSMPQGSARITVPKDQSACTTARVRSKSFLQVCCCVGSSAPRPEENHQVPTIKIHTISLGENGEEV
Summary of the method: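 Rat prostatic vas deferens in Tyrode with 0.1 μM cocaine. Equilibrated 60 min, primed twice with 10 μM noradrenaline, then a control cumulative (–)-noradrenaline curve recorded isometrically. Antagonist equilibrated 30 min before a repeat curve. Apparent pKb = log(DR−1) − log[B], with DR as the ratio of agonist EC50 with/without antagonist. 2–3 antagonist concentrations, each tested four times.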

[8] = molecular target: T6, Alpha-1D adrenergic receptor (Rattus norvegicus) (UniProt P23944); assay: Antagonist affinity was expressed as apparent pKb at Alpha-1D adrenergic receptor on isolated rat thoracic aorta (Alpha-1D); format: functional, tissue-based
T6 sequence (whole entry): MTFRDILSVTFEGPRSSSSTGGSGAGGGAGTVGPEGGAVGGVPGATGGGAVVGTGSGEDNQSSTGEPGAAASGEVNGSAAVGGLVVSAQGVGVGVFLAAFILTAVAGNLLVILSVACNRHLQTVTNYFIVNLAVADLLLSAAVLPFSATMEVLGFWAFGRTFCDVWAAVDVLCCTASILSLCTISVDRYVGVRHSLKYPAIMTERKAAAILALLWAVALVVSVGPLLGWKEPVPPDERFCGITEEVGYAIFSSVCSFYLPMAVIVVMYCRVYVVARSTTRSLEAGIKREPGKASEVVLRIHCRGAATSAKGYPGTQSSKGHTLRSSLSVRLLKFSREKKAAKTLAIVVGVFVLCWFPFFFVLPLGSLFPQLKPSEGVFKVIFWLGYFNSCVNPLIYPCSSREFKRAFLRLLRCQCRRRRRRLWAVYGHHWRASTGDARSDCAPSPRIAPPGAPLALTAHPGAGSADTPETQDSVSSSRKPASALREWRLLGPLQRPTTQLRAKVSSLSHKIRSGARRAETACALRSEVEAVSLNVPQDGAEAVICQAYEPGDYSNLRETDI
Summary of the method: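 Helicoidal strips of rat thoracic aorta at 1 g tension, with 0.1 μM cocaine and 1 μM propranolol. After ≥1 h equilibration, cumulative (–)-noradrenaline curves at 30-min intervals; the third served as control. Antagonist equilibrated 30 min before the fourth curve. Apparent pKb from log(DR−1) − log[B], 2–3 antagonist concentrations, each tested four times.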

[9] = molecular target: T3, Alpha-1D adrenergic receptor (Homo sapiens); assay: The binding affinity was evaluated on cloned human alpha-1D adrenergic receptor expressed in chinese hamster ovary(CHO) cells by using [3H]prazosin as radioligand.; format: cell-based; summary of the method: as §1
[10] = molecular target: T1, Alpha-1A adrenergic receptor (Homo sapiens); assay: The binding affinity was evaluated on cloned human alpha-1A adrenergic receptor expressed in chinese hamster ovary(CHO) cells by using [3H]prazosin as radioligand.; format: cell-based; summary of the method: as §1
[11] = molecular target: T2, 5-hydroxytryptamine receptor 1A (Homo sapiens)
[12] = molecular target: T2, 5-hydroxytryptamine receptor 1A (Homo sapiens); remark: listed apart in the source
[13] = molecular target: T4, Alpha-1B adrenergic receptor (Homo sapiens); assay: The binding affinity was evaluated on cloned human alpha-1B adrenergic receptor expressed in chinese hamster ovary(CHO) cells by using [3H]prazosin as radioligand.; format: cell-based; summary of the method: as §1
[14] = molecular target: Adrenergic receptor alpha-2 (Rattus norvegicus) (UniProt P22086+P19328+P22909); assay: The binding affinity was evaluated on alpha-2 adrenergic receptor expressed in rat cortex by using [3H]rauwolscine as radioligand.
Summary of the method: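 Male Sprague-Dawley rat cerebral cortex membranes, washed in Tris-HCl pH 7.4 and held in buffer with 10 μM pargiline and 0.1% ascorbic acid. Incubated 30 min at 25 °C with 0.5-1.5 nM [3H]rauwolscine; nonspecific binding with 10 μM phentolamine. Filtration, scintillation counting. Ki from Cheng-Prusoff; 2-3 experiments in triplicate.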

[15] = molecular target: 5-hydroxytryptamine receptor 2A (Rattus norvegicus) (UniProt P14842); assay: The binding affinity was evaluated on 5-hydroxytryptamine 2A receptor expressed in rat cortex by using [3H]ketanserin as radioligand.
Summary of the method: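 Rat cerebral cortex membranes in Tris-HCl pH 7.4 with 10 μM pargyline and 0.1% ascorbic acid. Incubated 20 min at 37 °C with 0.7–1.3 nM [3H]ketanserin. Nonspecific binding with 2 μM ketanserin. Filtration and scintillation counting. Ki by Cheng-Prusoff. 2–3 experiments in triplicate.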

[16] = molecular target: D(2) dopamine receptor (Rattus norvegicus) (UniProt P61169); assay: The binding affinity was evaluated on Dopamine receptor D2 expressed in rat striatum by using [3H]spiperone as radioligand; format: tissue-based
Summary of the method: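 Rat striatum membranes in Tris-HCl with 10 μM pargyline, 0.1% ascorbic acid, 120 mM NaCl, 5 mM KCl, 2 mM CaCl2, 1 mM MgCl2. Incubated 15 min at 37 °C with 0.2–0.6 nM [3H]spiperone. Nonspecific binding with 1 μM (+)-butaclamol. Ki by Cheng-Prusoff. 2–3 experiments in triplicate.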

Sequence of 5-hydroxytryptamine receptor 2A (Rattus norvegicus) (P14842 whole entry): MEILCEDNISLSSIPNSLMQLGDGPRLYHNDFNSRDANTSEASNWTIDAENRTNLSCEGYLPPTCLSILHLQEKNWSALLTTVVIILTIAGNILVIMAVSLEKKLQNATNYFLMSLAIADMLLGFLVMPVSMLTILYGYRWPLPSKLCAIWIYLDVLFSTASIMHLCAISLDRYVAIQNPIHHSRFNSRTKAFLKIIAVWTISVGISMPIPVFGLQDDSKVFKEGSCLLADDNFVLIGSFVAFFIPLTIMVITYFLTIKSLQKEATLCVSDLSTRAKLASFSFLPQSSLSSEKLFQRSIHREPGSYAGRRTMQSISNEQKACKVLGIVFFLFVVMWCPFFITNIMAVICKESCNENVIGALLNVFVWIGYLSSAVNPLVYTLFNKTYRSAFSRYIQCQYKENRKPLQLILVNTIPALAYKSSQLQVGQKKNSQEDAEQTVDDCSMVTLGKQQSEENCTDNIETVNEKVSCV
Sequence of D(2) dopamine receptor (Rattus norvegicus) (P61169 whole entry): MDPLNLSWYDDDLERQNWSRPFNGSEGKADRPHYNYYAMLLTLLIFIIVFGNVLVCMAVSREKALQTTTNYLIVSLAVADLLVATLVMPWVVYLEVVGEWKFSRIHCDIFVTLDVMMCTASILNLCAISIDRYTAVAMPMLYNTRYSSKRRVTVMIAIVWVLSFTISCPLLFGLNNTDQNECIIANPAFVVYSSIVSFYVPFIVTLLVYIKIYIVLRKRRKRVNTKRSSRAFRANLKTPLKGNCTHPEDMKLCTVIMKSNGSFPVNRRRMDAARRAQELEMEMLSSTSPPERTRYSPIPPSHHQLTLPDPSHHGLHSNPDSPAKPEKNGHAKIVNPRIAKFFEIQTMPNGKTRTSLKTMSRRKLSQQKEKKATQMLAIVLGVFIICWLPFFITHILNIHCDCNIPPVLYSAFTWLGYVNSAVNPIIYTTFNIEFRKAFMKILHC

Structure (SMILES): COc1cccc(OC)c1OCCNCC1=Cc2ccccc2OC1c1ccccc1 (stereo not given)
- pKi [1]: 7.14
- Max [2]: 40%
- pKi [3]: 6.95
- pD2 [4]: 6.44
- pKi [5]: 6.84
- pKi [6]: 8.08

Structure (SMILES): COc1cccc(OC)c1OCCNC[C@H]1Oc2ccccc2O[C@@H]1c1ccccc1
- pKb [7]: 8.18
- pKb [8]: 7.51

Structure (SMILES): COc1cccc(OC)c1OCCNCC1C(=O)c2ccccc2SC1c1ccccc1 (stereo not given)
- pKi [9]: 6.37
- pKi [10]: 7.42
- pKi [5]: < 6
- pKi [6]: 7.36

Structure (SMILES): NCCc1c[nH]c2ccc(C(N)=O)cc12
- pD2 [11]: 8.45

Structure (SMILES): NCCc1c[nH]c2ccc(O)cc12
- pD2 [12]: 7.3

Structure (SMILES): COc1cccc(OC)c1OCCNCC1C(=O)c2ccccc2CC1c1ccccc1 (stereo not given)
- pKi [9]: 6.88
- pKi [10]: 8.06
- pKi [13]: 6.11
- pKi [14]: 6.45
- pKi [15]: 6.63
- pKi [16]: < 6
- pKi [6]: 6.83

Structure (SMILES): COc1cccc(OC)c1OCCNCC1COc2ccccc2O1 (stereo not given)
- pKi [10]: 9.37
- pKi [14]: 7.83
- pKi [15]: 6
- pKi [16]: 6.91
- pKi [6]: 8.68

Structure (SMILES): COc1cccc(OC)c1OCCNCC1Oc2ccccc2CC1c1ccccc1 (stereo in doubt; 6)
- pKi [9]: 6.86
- pKi [10]: 6.78
- pKi [13]: 6.51
- pKi [6]: 6.76

Source: ChEMBL document CHEMBL1132324, “Structure-activity relationships in 1,4-benzodioxan-related compounds. 6. Role of the dioxane unit on selectivity for alpha(1)-adrenoreceptor subtypes” (J Med Chem, 1999)
